# The RNAGym collection of RNA variant scans (doi:10.1101/gad.245936.114)
# Variants at the floor of the assay were thinned out.
# B1: tRNA (parent)
# chain: CUCUCGGUAGCCAAGUUGGUUUAAGGCGCAAGACUUUAAUUUAUCACUACGAAAUCUUGAGAUCGGGCGUUCGACUCGCCCCCGGGAGAUUUUUUCCUCGAGCAA
# Variants of: B1
# Experiment: nonsense suppression (GFP-seq) (ratio to wild type); higher = more function; SUP4oc tRNA, yeast GFP reporter sort-seq
# Outline: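 Sorted GFP/RFP bins of yeast were each Illumina-sequenced with a phred ≥30 cutoff; the cells held a genome-integrated ochre-suppressor tRNA variant from a library with ~3% random mutations, a galactose-driven GFP ochre reporter, and RFP. Culture was in raffinose/galactose medium containing 80 mg/L adenine. Nonsense suppression, termed GFPSEQ, is the median GFP/RFP of the bins weighted by each variant's estimated cell share per bin, relative to the unmutated parent tRNA, for variants reaching ≥100 reads and ≥30 cells.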
row,Variant,nonsense suppression
1,G67C C83A,≤ 0.026
2,C75A C79U,1.21
3,C79A C83A,≤ 0.026
4,G25A U57C,≤ 0.026
5,U21G C29U,0.809
6,A9C A31G,0.857
7,G15C A23G G66A,≤ 0.026
8,A9G U21A,0.36
9,A9C G18A A31C A54C A62U G69C G88C,≤ 0.026
10,U21G A30U,≤ 0.026
11,A60U G65C C81G,0.203
12,C11A G66C,≤ 0.026
13,C3U C34U,≤ 0.026
14,G69C G88U,≤ 0.026
15,U55C U57C,0.026
16,C3U A30G C34U,≤ 0.026
17,U4G A13U,0.191
18,U2G C77U,≤ 0.026
19,A60G A74C,0.0318
20,G7U U8C,≤ 0.026
21,U20G G59C C64A G85U,≤ 0.026
22,A9U C64U,0.0349
23,G26U A31G A54U U57C G73C,≤ 0.026
24,G25A C56G C79U,≤ 0.026

row,Variant,nonsense suppression
1,G61U U63G,0.232
2,C12A G18U G66A U70C C77G C83U,≤ 0.026
3,U17C,1.05
4,A24U U35G A89G,≤ 0.026
5,U17C C83U,0.191
6,G59U U63C,0.868
7,C11U U22C,0.0289
8,C3U G10A,0.0262
9,A33G U76G,≤ 0.026
10,A9U G88A,0.0329
11,A54U A62G,0.0321
12,A9G A54U,0.196
13,A9G A54C,0.207
14,C1U G67C,≤ 0.026
15,U8A G10A G65A G85U,≤ 0.026
16,G78C G84U,0.0271
17,G28A U76G,≤ 0.026
18,C5A G7U U20G A74U,≤ 0.026
19,G7C A60U G61A C82G,0.0263
20,U20G G61A,0.635
21,G26A U70A,≤ 0.026
22,G61A U76G,0.0268
23,G69U G86C,0.17
24,U16G G25C U55G,≤ 0.026

row,Variant,nonsense suppression
1,C12U G84U,0.117
2,A30U U58A,0.89
3,C79U G86C,0.0687
4,U8C U16A A30C A54C,≤ 0.026
5,U4G A31U,0.0387
6,U55C G61A,0.194
7,G61C C72G,0.0291
8,C1A A9U C68G U76A C81A,≤ 0.026
9,G15C U17G G19C G25U,≤ 0.026
10,C5A C64A C77A,≤ 0.026
11,C12U A60U,0.723
12,C68U C83G,≤ 0.026
13,G10C C77U,≤ 0.026
14,U4G G7A,0.0974
15,C1G C27A U55G,≤ 0.026
16,U4A U21G C79U,≤ 0.026
17,U4G G59A,0.0506
18,U16G U76C,1.07
19,C12U U35C,0.0352
20,A30U A62G C81G,≤ 0.026
21,U4G,1.16
22,U8G C29G G84A,≤ 0.026
23,U21A G78C,0.0372
24,U4A A60U,0.52

row,Variant,nonsense suppression
1,A9U C12A A13C C72U C79A,≤ 0.026
2,C12U U16G,0.785
3,A30G C77U,≤ 0.026
4,C3G U4C,0.399
5,U8A G25C,≤ 0.026
6,A13G A33U U57A,≤ 0.026
7,U76A G85U,0.0588
8,A13C C27A G61C C75G,≤ 0.026
9,A13U U16G,0.819
10,A9U G85C,0.0283
11,U21C C29U G61U,0.518
12,C29U A30U,0.124
13,G85U G88A,0.0446
14,U17G G67A,0.0593
15,U21G G61A,0.237
16,U17C G28U A30C,≤ 0.026
17,A9C C75A,0.938
18,U20C C75U,0.843
19,A9G A14G,0.0311
20,U2C A14U U57C,≤ 0.026
21,C11U U63G,0.034
22,A60C G73C,0.0519
23,A14G G18A U21C A30G A33G C79A C82A A89U,≤ 0.026
24,U22G U55C G65C C80U,≤ 0.026

row,Variant,nonsense suppression
1,C12U A13G U21A,0.0262
2,C11A U71C,≤ 0.026
3,C11A U71A,≤ 0.026
4,U76A C79A,≤ 0.026
5,G61A C68U,0.609
6,C3U A14G C80G,≤ 0.026
7,U2C G88A,≤ 0.026
8,C5A A13C U58A C81A,≤ 0.026
9,A9U G15A,0.0449
10,A33U U57C A62G,≤ 0.026
11,U17A U21A,0.966
12,U16G G28U U35G G59A G85A,≤ 0.026
13,A74G G78C,0.0343
14,C3U A89C,0.0874
15,G66U C79A,≤ 0.026
16,G61A C68U G69A G73A,≤ 0.026
17,C1G G73A,0.0631
18,C5U G69A,≤ 0.026
19,G61A G67A G73C,≤ 0.026
20,A23C A30U C34G U70C C72G,≤ 0.026
21,A24C U71A G78C C80A A87U,≤ 0.026
22,C3U C80U,0.0737
23,G67A U71C A89C,≤ 0.026
24,U16C U21A U22G,0.861

row,Variant,nonsense suppression
1,U55C C83G,0.0314
2,U17C A24G,0.0323
3,A9G C12A,≤ 0.026
4,A23U A30U,0.0282
5,C75U G78C,1.14
6,A9G G61U,1.1
7,A24C G88A,0.0453
8,U17G G32U U55A U57C U76C,≤ 0.026
9,A60G G85C,0.119
10,U17A U76C,1.06
11,U17A C29U,1.15
12,A24C G32U,0.043
13,G61A G65C G69A C80U,≤ 0.026
14,U22C U63C,1.2
15,C1A C5G,≤ 0.026
16,G28U C34A A87U,≤ 0.026
17,C5U A9G,0.0324
18,G78A G88C,0.0845
19,C1A C81U,0.045
20,A13C A31U G61C,≤ 0.026
21,G26U G28U,≤ 0.026
22,A54G G67C,≤ 0.026
23,U17A A54G G85U,≤ 0.026
24,U22C G73A C80U,0.0265

row,Variant,nonsense suppression
1,A30G G85C,≤ 0.026
2,U4G C75U,1.1
3,A31C G61A C75G,≤ 0.026
4,C3U U58C,0.202
5,G18A A24C,0.0483
6,U63A G86U,0.0573
7,C5A C27G G73A,≤ 0.026
8,G18U C82U G86C,≤ 0.026
9,A9U G61C,0.197
10,A23G A60G,0.0474
11,G6C U57C G65A G67A A74C G78C,≤ 0.026
12,G25A G32U,≤ 0.026
13,C5G A33G G65A G66C,≤ 0.026
14,C11U C29G,≤ 0.026
15,C3A A13C,0.0261
16,G28U G78A,0.0292
17,C5U C29U C34U A87C,≤ 0.026
18,A9U A31G,0.193
19,U4G A60U,1.12
20,C3A G67U,≤ 0.026
21,C3U U16G,0.22
22,G6A G19C G67C A87G,≤ 0.026
23,G15U C68G,≤ 0.026
